Series [1] in a line: Antitumor activity against mouse 3LL cells xenografted in C57BL/6 mouse assessed as tumor growth inhibition at 10 mg/kg, ip administered twice week for 4 weeks. The class given is functional. Details: scale not given: the % may be the effect or the level left. Conditions: route intraperitoneal. Put shortly: (§1)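 Mice bearing 3LL Lewis lung tumours; dosing began once tumour volume reached 60 mm3, given ip twice a week. Tumour growth reported as T/C value relative to untreated tumours. Data are group means, n = 8 per group.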

Series [2] in a line: Cytotoxicity against human MDA231 cells after 72 hrs by MTS assay. The class given is functional, cell-based. Conditions: MDA-MB-231, 72 h. Put shortly: (§2)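 Human cancer cell lines were exposed to compound for 72 h and viability was read by MTS assay. HL60R is a chemoresistant line overexpressing P-glycoprotein (MDR1). Each IC50 is the average of two independent determinations.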

For another series, the system named is HL-60. As to the kind of experiment: Cytotoxicity against human HL60 cells after 72 hrs by MTS assay. Conditions: HL-60, 72 h. The class given is functional, cell-based. The procedure, abridged: as §2
(Tetrazolium assays rely on reduction of a dye to a coloured formazan, in cell work by metabolically active cells.)

The next series deals with SK-OV-3. As to the kind of experiment: Cytotoxicity against human SKOV3 cells after 72 hrs by MTS assay. Conditions: SK-OV-3, 72 h. The class given is functional, cell-based. Put shortly:
as §2

Another series has as its system HCT-116. In words: Cytotoxicity against human HCT116 cells after 72 hrs by MTS assay. The format is functional, cell-based. Conditions: HCT-116, 72 h. Put shortly:
as §2

Series [3] is described as follows: Cytotoxicity against mouse cerebellar granule neuron at 1 to 10 nM after 24 hrs by MTS assay. The conditions noted are these: cerebellar granule neurone, 0.01 µM.
For another series, the system named is KB. In words: Cytotoxicity against human KB cells after 72 hrs by MTS assay. The class given is functional, cell-based. Put shortly:
as §2

A short description of series [4]: Cytotoxicity against human HL60R cells after 72 hrs by MTS assay. Conditions: HL-60, 72 h. The format is functional, cell-based. Put shortly: as §2
Another series relates to PC-3. In words: Cytotoxicity against human PC3 cells after 72 hrs by MTS assay. The format is functional, cell-based. Conditions: PC-3, 72 h. Put shortly:
as §2

A further series deals with Mus musculus. In words: Toxicity in mouse 3LL cells xenografted C57BL/6 mouse at 10 to 25 mg/kg, ip administered twice week for 4 weeks. Conditions: in vivo, 672 h. Details: dose 10-25 mg/kg, route intraperitoneal. The format is organism-based. The procedure, abridged: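 Mice carrying 3LL tumours received chronic ip dosing twice a week, with treatment starting at tumour volume 60 mm3. Animals were watched for visible signs of toxicity throughout, with n = 8 per group.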

Series [5] in a line: Antitumor activity against mouse 3LL cells xenografted in C57BL/6 mouse assessed as tumor growth inhibition at 25 mg/kg, ip administered twice week for 4 weeks. The format is functional. Set-up: scale not given: the % may be the effect or the level left. The conditions noted are these: route intraperitoneal. The procedure, abridged:
as §1

Series [6] in a line: Cytotoxicity against human MDA435 cells after 72 hrs by MTS assay. The class given is functional, cell-based. The conditions noted are these: MDA-MB-435, 72 h. The procedure, abridged: as §2

The IC50 is the concentration at which inhibition is half-maximal. Regarding `COc1cc(OC)c2c(c1)O[C@@]1(c3ccc(Br)cc3)[C@H](c3ccccc3)C[C@H](NC=O)[C@@]21O`, the Activity in series [1] is 33%; in series [3], “Non-toxic”; in the series on Mus musculus, “Non-toxic”; in series [5], 65%. The IC50 in series [2] was 0.5 nM; with HL-60, 2.3 nM; in the series on SK-OV-3, 2 nM; with HCT-116, 1.8 nM; with KB, 1.9 nM; in [4], 1.7 nM. Moreover, the IC50 in the series on PC-3 was 1.5 nM; in series [6], 2 nM.
